ChEMBL document CHEMBL1828622, “Structure-based design and synthesis of 1,3-oxazinan-2-one inhibitors of 11β-hydroxysteroid dehydrogenase type 1” (J Med Chem, 2011)
Values belong to the compound of their own block, whether it stands above or below them.

Assays:
[1] = AUC (infinity) in rat at 10 mg/kg, po; type: ADME, organism-based; parameters: time infinity, dose 10 mg/kg, route oral; conditions: plasma
Outline: (§1)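 Rat pharmacokinetics after single iv dose of 2 mg/kg and oral dose of 10 mg/kg; oral vehicle differs by compound: 10% ethanol/10% Tween 80 (polysorbate 80)/80% PEG 400 solution, the same with 1% DMSO, or 0.5% methyl cellulose in deionized water suspension. Readouts: oral AUC(inf), oral t1/2, iv clearance, oral bioavailability F.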

[2] = Oral bioavailability in rat at 10 mg/kg; type: ADME, organism-based; conditions: in vivo; outline: as §1
[3] = AUC (infinity) in dog at 2 mg/kg, po; type: ADME, organism-based, Canis lupus familiaris; parameters: time infinity, dose 2 mg/kg, route oral; conditions: plasma
[4] = AUC (infinity) in cynomolgus monkey at 2 mg/kg, po; type: ADME, organism-based, Macaca fascicularis; parameters: time infinity, dose 2 mg/kg, route oral; conditions: plasma
[5] = Oral bioavailability in dog at 2 mg/kg; type: ADME, organism-based, Canis lupus familiaris; conditions: in vivo
[6] = Oral bioavailability in cynomolgus monkey at 2 mg/kg; type: ADME, organism-based, Macaca fascicularis; conditions: in vivo
[7] = Biodistribution in mouse liver at 30 mg/kg, po administered as single dose measured after 1 hr by LC-MS/MS method; type: ADME, organism-based; parameters: dose 30 mg/kg, route oral; conditions: read-out: Drug uptake
Outline: (§2)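 Mice (n = 3) given single oral 30 mg/kg dissolved in 10% ethanol/10% Tween 80/80% PEG 400; tissues collected at sacrifice at 1, 4 and 8 h, snap frozen, later thawed and homogenized in 0.05 M BES pH 7; compound extracted into acetonitrile and quantified by LC-MS/MS against standard curves prepared separately in each tissue matrix.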

[8] = Biodistribution in mouse liver at 30 mg/kg, po administered as single dose measured after 4 hrs by LC-MS/MS method; type: ADME, organism-based; parameters: dose 30 mg/kg, route oral; conditions: read-out: Drug uptake; outline: as §2
[9] = Biodistribution in mouse liver at 30 mg/kg, po administered as single dose measured after 8 hrs by LC-MS/MS method; type: ADME, organism-based; parameters: dose 30 mg/kg, route oral; conditions: read-out: Drug uptake; outline: as §2
[10] = Biodistribution in mouse adipose tissue at 30 mg/kg, po administered as single dose measured after 1 hr by LC-MS/MS method; type: ADME, organism-based; parameters: dose 30 mg/kg, route oral; conditions: read-out: Drug uptake; outline: as §2
[11] = Biodistribution in mouse adipose tissue at 30 mg/kg, po administered as single dose measured after 4 hrs by LC-MS/MS method; type: ADME, organism-based; parameters: dose 30 mg/kg, route oral; conditions: read-out: Drug uptake; outline: as §2
[12] = Biodistribution in mouse adipose tissue at 30 mg/kg, po administered as single dose measured after 8 hrs by LC-MS/MS method; type: ADME, organism-based; parameters: dose 30 mg/kg, route oral; conditions: read-out: Drug uptake; outline: as §2
[13] = Biodistribution in mouse plasma at 30 mg/kg, po administered as single dose measured after 1 hr by LC-MS/MS method; type: ADME, organism-based; parameters: dose 30 mg/kg, route oral; conditions: read-out: Drug uptake; outline: as §2
[14] = Biodistribution in mouse plasma at 30 mg/kg, po administered as single dose measured after 4 hrs by LC-MS/MS method; type: ADME, organism-based; parameters: dose 30 mg/kg, route oral; conditions: read-out: Drug uptake; outline: as §2
[15] = Biodistribution in mouse plasma at 30 mg/kg, po administered as single dose measured after 8 hrs by LC-MS/MS method; type: ADME, organism-based; parameters: dose 30 mg/kg, route oral; conditions: read-out: Drug uptake; outline: as §2

Compound: C[C@@H](c1ccc(-c2ccc(F)cc2)cc1)N1CC[C@](CCCO)(c2ccccc2)OC1=O
AUC(0-inf) [1]: 450 ng·h/mL | bioavailability [2]: 23%

Compound: C[C@@H](c1ccc(-c2ccc(F)cc2F)cc1)N1CC[C@](CCO)(c2ccc(F)cc2)OC1=O
AUC(0-inf) [1]: 3870 ng·h/mL | AUC(0-inf) [3]: 584 ng·h/mL | AUC(0-inf) [4]: 1500 ng·h/mL | bioavailability [2]: 94% | bioavailability [5]: 16% | bioavailability [6]: 26% | concentration at 1 h [7]: 15300 ng/mL | concentration at 4 h [8]: 9810 ng/mL | concentration at 8 h [9]: 1900 ng/mL | concentration at 1 h [10]: 5520 ng/mL | concentration at 4 h [11]: 3160 ng/mL | concentration at 8 h [12]: 632 ng/mL | concentration at 1 h [13]: 5930 ng/mL | concentration at 4 h [14]: 3260 ng/mL | concentration at 8 h [15]: 573 ng/mL

Compound: C[C@@H](c1ccc(-c2ccc(F)cc2)cc1)N1CC[C@](CCO)(c2ccc(F)cc2)OC1=O
AUC(0-inf) [1]: 3170 ng·h/mL | bioavailability [2]: 83%

Results, then the compound that gave them:

AUC(0-inf) [1]: 1040 ng·h/mL | bioavailability [2]: 44%
Compound: O=C1OC(CCO)(c2ccccc2)CCN1c1cccc(-c2ccc(F)cc2F)c1 (stereo not given)

AUC(0-inf) [1]: 915 ng·h/mL | bioavailability [2]: 19%
Compound: C[C@@H](c1ccc(-c2ccc(F)cc2F)cc1)N1CC[C@](CCCO)(c2ccccc2)OC1=O

AUC(0-inf) [1]: 99 ng·h/mL | bioavailability [2]: 4%
Compound: Cc1cccc(N2CCC(C)(c3ccccc3)OC2=O)c1 (single isomer, unassigned; isomer 1)
